ChEMBL document CHEMBL4145601, “Novel Nitric Oxide Donors of Phenylsulfonylfuroxan and 3-Benzyl Coumarin Derivatives as Potent Antitumor Agents” (ACS Med Chem Lett, 2018)
The source made the active and inactive calls. The rule behind the calls is not given here.

Tests used:
[1] = test system: WI-38; experiment: Cytotoxicity against human WI38 cells after 72 hrs by MTS assay; format: cell-based; settings: WI-38, 72 h
Procedure, shortened: (§1)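 Non-tumour human cells were HUVEC (umbilical vein endothelial), T29 (immortalized, nontumorigenic ovarian epithelial), WI-38 (lung fibroblasts) and MCF-10A (nontumorigenic breast epithelial). Viability was read by tetrazolium assay. IC50 is the mean of triplicate determinations.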

[2] = test system: HeLa; experiment: Antiproliferative activity against human HeLa cells after 48 hrs by MTT assay; format: functional, cell-based
Procedure, shortened: (§2)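 Human tumour lines were HeLa (cervical), SKOV3, OVCA429, OVCA433 and A2780 (ovarian), A549 (non-small cell lung), MDA-MB-231 and MCF-7 (breast), and KB (oral epidermoid). Antiproliferation was read by MTT assay. IC50 is the mean of triplicate determinations.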

[3] = test system: SK-OV-3; experiment: Antiproliferative activity against human SKOV3 cells after 48 hrs by MTT assay; format: functional, cell-based; settings: SK-OV-3, 48 h; procedure, shortened: as §2
[4] = test system: A549; experiment: Antiproliferative activity against human A549 cells after 48 hrs by MTT assay; format: functional, cell-based; settings: A549, 48 h; procedure, shortened: as §2
[5] = Antiproliferative activity against human OVCA429 cells after 48 hrs by MTT assay; format: functional, cell-based; settings: OVCA429, 48 h; procedure, shortened: as §2
[6] = Antiproliferative activity against human OVCA433 cells after 48 hrs by MTT assay; format: functional, cell-based; settings: OVCA433, 48 h; procedure, shortened: as §2
[7] = test system: A2780; experiment: Antiproliferative activity against human A2780 cells after 48 hrs by MTT assay; format: functional, cell-based; settings: A2780, 48 h; procedure, shortened: as §2
[8] = test system: MDA-MB-231; experiment: Antiproliferative activity against human MDA-MB-231 cells after 48 hrs by MTT assay; format: functional, cell-based; settings: MDA-MB-231, 48 h
[9] = test system: MCF7; experiment: Antiproliferative activity against human MCF7 cells after 48 hrs by MTT assay; format: functional, cell-based; settings: MCF7, 48 h; procedure, shortened: as §2
[10] = test system: KB; experiment: Antiproliferative activity against human KB cells after 48 hrs by MTT assay; format: functional, cell-based; procedure, shortened: as §2
[11] = test system: MV4-11; experiment: Antiproliferative activity against human MV411 cells after 72 hrs by MTS assay; format: functional, cell-based; settings: MV4-11, 72 h
Procedure, shortened: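 Human myeloid leukaemia MV-4-11 cells; antiproliferation read by MTS assay. IC50 is the mean of triplicate determinations.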

[12] = test system: MM1.S; experiment: Antiproliferative activity against human MM1S cells after 72 hrs by MTS assay; format: functional, cell-based
[13] = Antiproliferative activity against human A2780/CDDP cells after 48 hrs by MTT assay; format: functional, cell-based
Procedure, shortened: (§3)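 Drug-resistant human tumour lines were A2780/CDDP (cisplatin-resistant ovarian), MDA-MB-231/Gem (gemcitabine-resistant breast), MCF-7/ADR and KB-V. Antiproliferation was read by MTT assay. IC50 is the mean of triplicate determinations.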

[14] = Antiproliferative activity against human MDA-MB-231/Gem cells after 48 hrs by MTT assay; format: functional, cell-based
[15] = test system: NCI/ADR-RES; experiment: Antiproliferative activity against human MCF7/ADR cells after 48 hrs by MTT assay; format: functional, cell-based; procedure, shortened: as §3
[16] = Antiproliferative activity against human KBV cells after 48 hrs by MTT assay; format: functional, cell-based; procedure, shortened: as §3
[17] = Selectivity ratio of IC50 for human A2780 cells to IC50 for A2780/CDDP cells; format: functional
Procedure, shortened: (§4)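 Selectivity ratio = IC50 in the drug-sensitive parent line / IC50 in its resistant subline (A2780 vs A2780/CDDP, MDA-MB-231 vs MDA-MB-231/Gem, MCF-7 vs MCF-7/ADR, KB vs KB-V). Each IC50 came from MTT assays, mean of triplicates.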

[18] = Selectivity ratio of IC50 for human MDA-MB-231 cells to IC50 for MDA-MB-231/Gem cells; format: functional; procedure, shortened: as §4
[19] = Selectivity ratio of IC50 for human MCF7 cells to IC50 for MCF7/ADR cells; format: functional; procedure, shortened: as §4
[20] = Selectivity ratio of IC50 for human KB cells to IC50 for KBV cells; format: functional; procedure, shortened: as §4
[21] = test system: HUVEC; experiment: Cytotoxicity against HUVEC after 48 hrs by MTT assay; format: cell-based; settings: Homo sapiens; procedure, shortened: as §1
[22] = Cytotoxicity against human T29 cells after 48 hrs by MTT assay; format: cell-based; settings: T29, 48 h; procedure, shortened: as §1
[23] = Drug metabolism in human A2780 cells assessed as nitric oxide release at 100 uM after 150 mins by Griess assay; format: ADME, cell-based; settings: a2780, 2.5 h
[24] = target: Dual specificity mitogen-activated protein kinase kinase; MEK1/2 (Homo sapiens) (UniProt P36507+Q02750); experiment: Inhibition of MEK (unknown origin); format: protein assay
[25] = test system: MCF-10A; experiment: Cytotoxicity against human MCF10A cells after 72 hrs by MTS assay; format: cell-based; procedure, shortened: as §1
[26] = test system: A2780; experiment: Antiproliferative activity against human A2780 cells at 50 nM after 48 hrs in presence of scavenger c-PTIO by MTT assay; format: functional, cell-based
Procedure, shortened: (§5)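 A2780 and A2780/CDDP cells were exposed to compound at 50 nM together with a series of concentrations of the NO scavenger c-PTIO. Antiproliferation was measured and reported as mean ± SEM of two independent experiments.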

[27] = organism: Homo sapiens; experiment: Antiproliferative activity against human A2780/CDDP cells at 50 nM after 48 hrs in presence of scavenger c-PTIO by MTT assay; format: functional, cell-based; procedure, shortened: as §5
[28] = test system: A2780; experiment: Induction of apoptosis in human A2780 cells assessed as increase in early apoptotic cells at 10 to 20 nM measured after 24 hrs by Annexin-V-FITC/propidium iodide staining based flow cytometric method; format: functional, cell-based
[29] = Resistance ratio of IC50 for human KBV cells to IC50 for human KB cells; format: functional
Procedure, shortened: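 Resistance ratio = IC50 in the resistant line / IC50 in the drug-sensitive parent line. Each IC50 came from MTT assays, mean of triplicate determinations.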

Dual specificity mitogen-activated protein kinase kinase; MEK1/2 (Homo sapiens), sequence (P36507 whole entry, looked up): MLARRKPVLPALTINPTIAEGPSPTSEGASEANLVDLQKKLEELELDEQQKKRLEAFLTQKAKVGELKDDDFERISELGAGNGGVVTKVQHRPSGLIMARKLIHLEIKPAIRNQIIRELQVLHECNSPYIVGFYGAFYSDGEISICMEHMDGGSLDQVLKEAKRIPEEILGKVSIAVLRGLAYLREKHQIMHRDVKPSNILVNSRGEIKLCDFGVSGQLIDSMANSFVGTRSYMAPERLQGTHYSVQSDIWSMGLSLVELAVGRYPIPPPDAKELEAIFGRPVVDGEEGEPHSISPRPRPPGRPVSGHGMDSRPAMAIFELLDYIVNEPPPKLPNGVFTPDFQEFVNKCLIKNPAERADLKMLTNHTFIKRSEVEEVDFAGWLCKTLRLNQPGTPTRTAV
Dual specificity mitogen-activated protein kinase kinase; MEK1/2 (Homo sapiens), sequence (Q02750 whole entry, looked up): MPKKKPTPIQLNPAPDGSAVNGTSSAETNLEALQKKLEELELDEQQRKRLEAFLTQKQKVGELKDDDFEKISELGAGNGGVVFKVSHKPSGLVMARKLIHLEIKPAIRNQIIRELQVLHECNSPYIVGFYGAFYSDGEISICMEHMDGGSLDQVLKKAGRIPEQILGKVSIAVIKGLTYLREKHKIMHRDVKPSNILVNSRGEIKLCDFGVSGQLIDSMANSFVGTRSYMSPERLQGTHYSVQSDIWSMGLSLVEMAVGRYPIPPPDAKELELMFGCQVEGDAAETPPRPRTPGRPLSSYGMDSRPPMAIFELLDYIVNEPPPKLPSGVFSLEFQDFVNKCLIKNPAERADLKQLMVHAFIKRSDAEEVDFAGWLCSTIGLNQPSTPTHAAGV

SMILES	IC50 [2]	IC50 [3]	IC50 [4]	IC50 [7]	IC50 [8]	IC50 [9]	IC50 [10]	IC50 [11]	IC50 [12]	IC50 [1]	IC50 [5]	IC50 [6]	IC50 [13]	IC50 [14]	IC50 [15]	IC50 [16]	Ratio IC50 [17]	Ratio IC50 [18]	Ratio IC50 [19]	Ratio IC50 [20]	also measured
Cc1c(Cc2ccccc2)c(=O)oc2cc(OCCOc3no[n+]([O-])c3S(=O)(=O)c3ccccc3)ccc12	22.9 nM	17.3 nM	2 nM	12.7 nM	6 nM	2350 nM	4540 nM	24.5 nM	12 nM	> 20000 nM	1.7 nM	1.1 nM	94 nM	25.2 nM	16.3 nM	16 nM	0.1	0.2	144.2	283.9	IC50 [25]: > 20000 nM; IC50 [21]: 440 nM; IC50 [22]: > 5000 nM; Drug metabolism [23]: Metabolite_Detected; inhibition [24]: inactive
Cc1ccc(NC(=O)NCc2ccc3c(c2)CN(C2CCC(=O)NC2=O)C3=O)cc1Cl (stereo not given)	–	–	–	–	–	–	–	0.3 nM	–	> 20000 nM	–	–	–	–	–	–	–	–	–	–	IC50 [25]: 5 nM
Cc1c(Cc2ccc(F)cc2)c(=O)oc2cc(OCCOc3no[n+]([O-])c3S(=O)(=O)c3ccccc3)ccc12	2.8 nM	8.3 nM	3.7 nM	6.6 nM	0.8 nM	2850 nM	3230 nM	27.2 nM	143 nM	> 20000 nM	3.9 nM	3.3 nM	22.8 nM	6.9 nM	5.1 nM	11 nM	0.3	0.1	559.4	294	IC50 [25]: > 20000 nM; IC50 [21]: 270 nM; IC50 [22]: > 5000 nM; Drug metabolism [23]: Metabolite_Detected; Activity [26]: inactive; Activity [27]: inactive; inhibition [24]: inactive; Activity [28]: Active
CC[C@]1(O)C[C@H]2CN(CCc3c([nH]c4ccccc34)[C@@](C(=O)OC)(c3cc4c(cc3OC)N(C=O)[C@H]3[C@@](O)(C(=O)OC)[C@H](OC(C)=O)[C@]5(CC)C=CCN6CC[C@]43[C@@H]65)C2)C1 [VINCRISTINE]	–	–	–	–	–	–	0.65 nM	–	–	–	–	–	–	–	–	417 nM	–	–	–	–	Ratio IC50 [29]: 646

More lines, in order of falling IC50 [10], values ahead:

IC50 [2]	IC50 [3]	IC50 [4]	IC50 [7]	IC50 [8]	IC50 [9]	IC50 [10]	IC50 [11]	IC50 [12]	SMILES	IC50 [1]	IC50 [5]	IC50 [6]	IC50 [13]	IC50 [14]	IC50 [15]	IC50 [16]	Ratio IC50 [17]	Ratio IC50 [18]	Ratio IC50 [19]	Ratio IC50 [20]	also measured
8830 nM	3910 nM	4780 nM	1640 nM	1230 nM	3500 nM	3690 nM	–	–	COCCOc1no[n+]([O-])c1S(=O)(=O)c1ccccc1	–	5170 nM	4390 nM	4820 nM	4750 nM	7840 nM	1960 nM	0.3	0.3	0.5	1.9	–
17.8 nM	35.8 nM	3.3 nM	8.7 nM	0.5 nM	1860 nM	2180 nM	29.3 nM	28 nM	COc1cc(OCCOc2no[n+]([O-])c2S(=O)(=O)c2ccccc2)ccc1C(=O)/C=C/c1ccccc1	440 nM	4.4 nM	10.1 nM	51.7 nM	10.5 nM	18 nM	13.9 nM	0.2	0.05	103.6	157	IC50 [21]: 410 nM; IC50 [22]: 2500 nM; Drug metabolism [23]: Metabolite_Detected; inhibition [24]: inactive
